{
  "source": "ChEMBL document CHEMBL2157878",
  "about": "“In vitro cellular uptake and dimerization of signal transducer and activator of transcription-3 (STAT3) identify the photosensitizing and imaging-potential of isomeric photosensitizers derived from chlorophyll-a and bacteriochlorophyll-a” (J Med Chem, 2011)",
  "key": {"[1]": {"system": "Muscle tissue", "test": "Drug uptake in BALB/c mouse muscle xenografted with mouse Colon 26 cells at 150 uCi administered parenterally after 2 hrs by PET analysis", "format": "ADME, tissue-based", "conditions": "in vivo"}, "[2]": {"system": "Heart", "test": "Drug uptake in BALB/c mouse heart xenografted with mouse Colon 26 cells at 150 uCi administered parenterally after 2 hrs by PET analysis", "format": "ADME, tissue-based", "conditions": "in vivo, other"}, "[3]": {"test": "Drug uptake in BALB/c mouse tumor xenografted with mouse Colon 26 cells at 150 uCi administered parenterally after 2 hrs by PET analysis", "format": "ADME, Neoplasm", "conditions": "in vivo, other"}, "[4]": {"test": "Photostability of the compound in 17% bovine calf serum assessed as rate of photobleaching at 6.5 uM after 20 to 22 mins in presence of light (75 mW/cm'2)", "format": "ADME", "conditions": "cattle, read-out: Drug degradation", "how_it_was_run": "(§1)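 Equimolar (6.5 μM) photosensitizer solutions in 17% bovine calf serum were irradiated at 75 mW/cm². Absorption spectra were recorded at successive time points, and the normalized long-wavelength absorbance was plotted against time to follow photobleaching.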"}, "[5]": {"test": "Photostability of the compound in 17% bovine calf serum assessed as decrease in rate of photobleaching at 6.5 uM after 40 mins in presence of light (75 mW/cm'2)", "format": "ADME", "conditions": "cattle", "how_it_was_run": "as §1"}, "[6]": {"test": "Drug uptake in human BCC1 cells assessed as deposition in mitochondria at 200 nM after 30 mins by phase contrast microscopy", "format": "ADME", "conditions": "bcc1, 0.5 h, 0.2 µM", "how_it_was_run": "(§2)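 BCC1 cells in subconfluent culture, washed and incubated 30 min in serum-free DMEM with 200 nM PS. Washed free of PS and imaged at 640X under phase contrast and HPPH fluorescence (Ex 410/40, Em 675/750 nm). Cell PS also quantified by solubilising cells and reading fluorescence (Ex 415, Em 667 nm).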"}, "[7]": {"test": "Drug uptake in human BCC1 cells assessed as deposition in mitochondria at 200 nM after 30 mins by HPPH fluorescence spectrophotometry", "format": "ADME", "conditions": "bcc1, 0.5 h, 0.2 µM", "how_it_was_run": "as §2"}, "[8]": {"test": "Drug uptake in human BCC1 cells at 200 nM incubated for 30 mins measured after 4 to 24 hrs by fluorescent microscopy", "format": "ADME, cell-based", "conditions": "bcc1, 0.5 h, 0.2 µM"}, "[9]": {"system": "BCC1", "test": "Reduction in EGFR levels in human BCC1 cells after 9 mins by Western blotting in presence of 665 nm laser light", "format": "functional, cell-based", "how_it_was_run": "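BCC1 cells were incubated 2 h in serum-free DMEM with 2-fold serially diluted photosensitizer, washed, and illuminated with 665 nm light for 9 min (3 J/cm²). They were extracted immediately in RIPA buffer. Extracts (20 μg protein) were run on 6–10% SDS gels and immunoblotted for STAT3, EGFR, p38 and P-p38 with ECL detection. STAT3 crosslinking was scored as percent conversion of monomer into dimer form I.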"}, "[10]": {"molecular_target": "MAP kinase p38 (Homo sapiens) (UniProt O15264+Q15759+Q16539+P53778)", "test": "Activation of p38 MAPK in human BCC1 cells assessed as dimerization of STAT3 after 9 mins by Western blotting in presence of 665 nm laser light", "format": "cell-based", "how_it_was_run": "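Subconfluent BCC1 cells, 2 h in serum-free DMEM with 2-fold serially diluted PS, then 665 nm dye-laser light for 9 min at 37°C (3 J/cm²) in serum-free medium. Cells extracted immediately and lysed in RIPA. 20 μg protein run on 6–10% SDS gels and immunoblotted for STAT3, p38/P-p38 and EGFR with ECL detection. Crosslinking given as % monomeric STAT3 converted to dimer form I.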"}, "[11]": {"system": "BCC1", "test": "Induction of apoptosis in human BCC1 cells assessed as survival after 24 hrs by trypan blue assay", "format": "functional, cell-based", "how_it_was_run": "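BCC1 cells were loaded for 2 h in serum-free DMEM with 2-fold serial dilutions of photosensitizer. After washing, they were illuminated in serum-free medium at 37° with 665 nm dye-laser light for 9 min (3 J/cm²). Cells were then cultured 24 h in DMEM/10% FCS and trypsinized. Trypan blue-excluding cells were counted by hemocytometer and expressed relative to untreated controls.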"}, "[12]": {"system": "Colon 26", "test": "Photosensitizing activity in mouse Colon 26 assessed as cell viability at 0.0625 uM after 24 hrs followed by illumination with 665 nm laser light and 48 hrs incubation in dark by MTT assay in presence of serum", "format": "functional, cell-based", "how_it_was_run": "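Colon26 cells, 3×10³/well in RPMI/10% FCS, were incubated 24 h in the dark with photosensitizer at 0.3 μM or 0.0625 μM. Medium was replaced with drug-free complete medium before illumination at 0–4 J/cm², 3.2 mW/cm², at each compound's peak wavelength (660, 665 or 674 nm). After 48 h in the dark, MTT was added for the last 4 h and absorbance read at 570 nm. Four replicate wells per condition, three independent experiments.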"}, "[13]": {"system": "Colon 26", "test": "Drug uptake in mouse Colon 26 cells at 400 nM after 24 hrs by flow cytometry", "format": "ADME, cell-based", "conditions": "colon 26, 24 h, 0.4 µM", "how_it_was_run": "(§3)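 Colon26 cells seeded at 0.33×10⁶ per well and grown overnight, then given 100–800 nM PS in triplicate at 37°C, with no-PS wells for autofluorescence. Harvested by trypsin, spun cold, and run on flow cytometry (Ex 633 nm, Em 730±45 nm, 10,000 events). Value is mean fluorescence of triplicates minus autofluorescence.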"}, "[14]": {"system": "Colon 26", "test": "Drug uptake in mouse Colon 26 cells at 800 nM after 24 hrs by flow cytometry", "format": "ADME, cell-based", "conditions": "colon 26, 24 h, 0.8 µM", "how_it_was_run": "as §3"}, "[15]": {"system": "Colon 26", "test": "Antitumor activity against mouse Colon 26 cells xenografted in parenterally dosed BALB/c mouse assessed as tumor cure at 1 umol/kg after 24 hrs followed by illumination with 128 J/cm'2, 14 mW/cm'2 laser light measured after 60 days", "format": "functional", "how_it_was_run": "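Subcutaneous Colon26 tumours in BALB/c mice (10/group), dosed at 4–5 mm diameter with 1 μmol/kg PS. At 24 h, unanaesthetised restrained mice received laser light to the tumour (665, 660 or 674 nm by compound; 128 J/cm², 14 mW/cm²). Tumours measured daily (V = L·W²/2). Cure means no palpable tumour by day 60–90. Euthanasia at 400 mm³.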"}, "[16]": {"system": "Mus musculus", "test": "Drug uptake in BALB/c mouse xenografted with mouse Colon 26 cells at 1 umol/kg, iv after 24 hrs by fluorescence imaging", "format": "ADME, organism-based", "conditions": "in vivo", "how_it_was_run": "(§4)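 BALB/c mice (3/group) with Colon26 tumours (1×10⁶ cells s.c., right axilla, grown to 4–5 mm) were shaved and given 1.0 μmol/kg PS i.v. Whole-body fluorescence imaged under ketamine/xylazine at 24, 48 and 72 h: 540/40 nm illumination, long-pass emission filter, spectral unmixing of autofluorescence. Read-out is mean intensity of a 20 mm tumour ROI (AU), mean ± SD of 3 mice.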"}, "[17]": {"system": "Mus musculus", "test": "Drug uptake in BALB/c mouse xenografted with mouse Colon 26 cells at 1 umol/kg, iv after 48 hrs by fluorescence imaging", "format": "ADME, organism-based", "conditions": "in vivo", "how_it_was_run": "as §4"}, "[18]": {"system": "Mus musculus", "test": "Drug uptake in BALB/c mouse xenografted with mouse Colon 26 cells at 1 umol/kg, iv after 72 hrs by fluorescence imaging", "format": "ADME, organism-based", "conditions": "in vivo", "how_it_was_run": "as §4"}, "[19]": {"test": "Drug uptake in BALB/c mouse tumor xenografted with mouse Colon 26 cells at 1 umol/kg, iv after 24 hrs by fluorescence imaging", "format": "ADME, organism-based, Neoplasm", "conditions": "in vivo", "how_it_was_run": "as §4"}, "[20]": {"system": "BCC1", "test": "Increase in STAT3 cross linking level in human BCC1 cells assessed as dimerization of STAT3 after 9 mins by Western blotting in presence of 665 nm light"}, "[21]": {"system": "BCC1 cells (Homo sapiens)", "test": "Ratio of drug uptake in human BCC1 cells in serum free medium to drug uptake in human BCC1 cells in medium containing 10% fetal calf serum by fluorescent microscopy"}},
  "note": "Activity calls are given as the source filed them. The rule behind the calls is not given here.",
  "data": [
    {"smiles": "OC[C@H]1O[C@@H](O)[C@H]([18F])[C@@H](O)[C@@H]1O", "note": "[FLUDEOXYGLUCOSE-F18]", "values": [
      {"measurement": "Drug uptake", "setting": "[1]", "value": "Active"},
      {"measurement": "Drug uptake", "setting": "[2]", "value": "Active"},
      {"measurement": "Drug uptake", "setting": "[3]", "value": "Active"}
    ]},
    {"smiles": "CCc1c(C)c2cc3nc(c4c5[nH]c(cc6nc(cc1[nH]2)C(C)=C6C(C)OCc1cccc(I)c1)c(C)c5C(=O)C4)[C@@H](CCC(=O)O)[C@@H]3C", "note": "(stereo partly specified)", "values": [
      {"measurement": "degraded at 6.5 µM", "setting": "[4]", "value": 50, "unit": "%"},
      {"measurement": "Stability", "setting": "[5]", "value": "Stable"},
      {"measurement": "Drug uptake", "setting": "[6]", "value": "Active"},
      {"measurement": "Drug uptake", "setting": "[7]", "value": "Active"},
      {"measurement": "Drug uptake", "setting": "[8]", "value": "Active"},
      {"measurement": "Activity", "setting": "[9]", "value": "Active"},
      {"measurement": "Activity", "setting": "[10]", "value": "Active"},
      {"measurement": "Activity", "setting": "[11]", "value": "Dose-dependent effect"},
      {"measurement": "Activity", "setting": "[12]", "value": "Active"},
      {"measurement": "Drug uptake", "setting": "[13]", "value": "Active"},
      {"measurement": "Drug uptake", "setting": "[14]", "value": "Active"},
      {"measurement": "Activity", "setting": "[15]", "value": "inactive"},
      {"measurement": "Drug uptake", "setting": "[16]", "value": "Active"},
      {"measurement": "Drug uptake", "setting": "[17]", "value": "Active"},
      {"measurement": "Drug uptake", "setting": "[18]", "value": "Active"},
      {"measurement": "Drug uptake", "setting": "[19]", "value": "Not Active"},
      {"measurement": "Activity", "setting": "[20]", "value": "Active"},
      {"measurement": "Ratio", "setting": "[21]", "value": 4}
    ]}
  ]
}
